bCat nuc transl – modulators of beta-catenin nuclear translocation, primary screen, imaging, HeLa cells, immunofluorescence, high-content; nuclear translocation activity, % at 5 µM; hit rate 0.3% among 190,000;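 active = nuclear translocation activity above 50% at 5 µM, with a well cell count of 50 or more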;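 note: per-cell ratio of nuclear to cytoplasmic median beta-catenin stain intensity; plate controls were DMSO negative control for no effect and GSK-3 inhibitor IX positive control for full effect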
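Test system: human HeLa cell line; Doses: 5 µM primary, 0.02–20 µM confirmation; Incubation: 24 h compound exposure, 37°C; Detection: beta-catenin immunofluorescence imaging with DAPI; Read-out: beta-catenin nuclear/cytoplasmic ratio, % activation.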
Autophagy mod – autophagy modulators in MEF cells, primary screen, imaging, high-content, MEF GFP-LC3 | MEF GFP-LC3 puncta imaging; test concentration mostly 10 µM | calls only at 10 µM (by protocol) | hit rate 0.98% among 190,000 | AID 463193, 2010;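 active = percentage of spot-positive cells more than 3 SD above its plate mean, without a fluorescence outlier flag or 80% toxicity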;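 note: spot-positive cell cutoff set from DMSO-treated cells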
L major viab – Leishmania major promastigote growth inhibition, primary screen; Leishmania major promastigotes, resazurin fluorescence viability; inhibition, % at 10 µM; hit rate 9% among 200,000; in the data active = inhibition above about 50%;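 note: promastigotes grown with compound for 44 hours at 28 °C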
Dynein transport – inhibitors of GR-EGFP nuclear translocation, primary screen, dynein cargo transport inhibitor project, imaging, high-content, 3617.4 mouse cells. test concentration mostly 20 µM; stimulated with dexamethasone, 1 µM; stronger effect = lower value. z-score, hits read low. hit rate 0.47% among 220,000. AID 1381, 2008;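 active = plate z-score of nuclear minus cytoplasmic receptor signal below a set negative limit, without overly bright fluorescence or cell loss, cut at about -3.5 in these data, passing the limit was not always enough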;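 note: z-score of nuclear minus cytoplasmic ring GR-EGFP intensity difference per well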
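Medium: Induction medium lacking tetracycline, stripped serum | Probe or stimulus: 1.0 µM final dexamethasone stimulus | Schedule: 48 h induction, then 1 h compound, then 30 min agonist, 37 °C | Signal: Automated 10x imaging of fixed Hoechst-stained cells | Evaluation: Per-cell GR-EGFP intensity, nucleus versus surrounding cytoplasmic ring, well-averaged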
MT stabilize HCS – microtubule stabilizers in HeLa cells, primary screen, imaging, high-content imaging; HeLa tubulin immunostaining HCS, 24 h; share of cells brighter than vehicle mean+2SD; % tubulin-high responders, % at 10 µM; hit rate 0.83% among 200,000;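 active = plate Z-score above 3 for both tubulin-high and condensed-nucleus cell shares, with cell loss under 80%, at 10 µM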;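 note: anti alpha tubulin signal scored within the nucleus-defined area of each cell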
CHOP inhibitor – inhibitors of CHOP promoter induction, primary screen, cell-based, unfolded protein response, luciferase reporter; inhibition, % at 10 µM; AID 2732, 2010; hit rate 3.8% among 220,000; CHO-K1 CHOP-promoter luciferase, tunicamycin-induced, 15-18 h;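 active = compounds that reduced the stress-induced luciferase reporter signal by more than about 70% of percent inhibition, limit read from the data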;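 note: 0% = tunicamycin plus vehicle and 100% = wells without tunicamycin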
The depositor's hits bear a star; i = inactive; x = no result given; + = active, no number. This is a sample that favours compounds with a hit; in the whole collection about 12% have one here.

SMILES	bCat nuc transl	Autophagy mod	L major viab	Dynein transport	MT stabilize HCS	CHOP inhibitor
O=C(CCN1C(=O)c2cccc3cccc(c23)C1=O)NCc1ccco1	0	i	-2	-0.73	1	5
C=CCNC(=O)c1ccc(C2SCC(=O)N2Cc2ccccc2)cc1 (stereo unspecified)	-1	i	-4	-1.1	3	4
CCOc1ccccc1NC(=S)NC1CCCCC1	-1	i	92*	-0.34	5	5
O=C(N/N=C\c1cn(-c2ccccc2)nc1-c1ccccc1)c1ccc2c(c1)OCO2	0	i	32	-0.37	3	35
O=C(NC(=S)NCCN1CCOCC1)c1ccccc1Cl	1	i	58*	0.11	3	4
CC(=O)c1cccc(CN2CCCC(CCC(=O)NCc3ccc(C)o3)C2)c1 (stereo unspecified)	0	i	20	0.21	1	10
CCC(=O)N1N=C(c2ccc(NS(=O)(=O)CC)cc2)CC1c1ccc(C)cc1 (stereo unspecified)	-1	i	18	0.79	3	-4
CCO[C@@H]1OC(C(=O)N2CCN(Cc3ccc4c(c3)OCO4)CC2)=C[C@H](c2csc3ccccc23)[C@H]1CCCO	-1	i	72*	2.5	2	14
COc1ccc2c(c1)CCC1C2CC[C@@]2(C)C1CC[C@@H]2NCCCCCCN1C(=O)C=CC1=O (stereo partly specified)	x	x	x	x	x	4
CC1CCN(CCCOc2ccc(OCc3ccccc3)cc2)CC1	2	i	100*	1.1	4	6
CC(C)n1c2ccccc2c2nnc(SCC(=O)OCN3C(=O)c4ccccc4C3=O)nc21	0	i	-3	-0.78	5	90*
CC(Cc1ccccc1)N/C=C1\CC(=O)NC1=O (stereo unspecified)	-2	i	-4	0.23	3	2
C=CCn1c(SCc2c(C(=O)OC)sc(N)c2C(=O)OC)nnc1-c1ccc(Br)cc1	x	i	99*	0.63	3	-16
CC(=O)c1ccc(Nc2cc(C)nc3c(C)cccc23)cc1	67*	i	27	1.1	18*	-21
COc1cc(Cl)c([C@@H]2C[C@H]3CN(c4ccccc4)C(=O)[C@]34CCCN24)cc1OC	2	i	-5	0.69	2	-16
CCN(CC)c1ccc(/C=C2\CCC(/C=C(\C#N)C(=O)Nc3ccccc3F)=C2N2CCOCC2)cc1	2	i	2	-0.65	57	42
CC1CCN(C(c2cccs2)c2nnnn2Cc2ccccc2)CC1 (stereo unspecified)	-3	i	29	2.2	4	33
c1ccc(CN2CCOCC2)cc1	-2	i	-5	0.97	1	17
O=C(NNC(=S)Nc1ccccc1Cl)c1ccncc1	-1	x	x	-0.5	x	-14
COc1ccc(C(=O)Nc2ccc(Cl)cc2C(=O)N2CCCC(C)C2)cc1 (stereo unspecified)	-4	i	12	0.29	2	14
COC(=O)CSc1c(-c2ccccc2)c2cc(Cl)ccc2[nH]c1=O	x	i	-5	-0.038	2	80*
COc1ccc(CC(=O)OCC(=O)NC(=O)NC23CC4CC(CC(C4)C2)C3)cc1	x	i	1	-0.68	2	96*
CC(=O)Nc1ccc2nc(CN3CCN(Cc4ccc(F)cc4)C(CCO)C3)ccc2c1 (stereo unspecified)	0	i	-4	-0.12	2	8
Cc1[nH]c(=O)[nH]c(=O)c1S(=O)(=O)N1CCCC1	0	i	-9	-1.2	3	-27
O=C(CC1C(=O)NCCN1Cc1ccc(F)cc1)NCCCn1cccn1 (stereo unspecified)	-1	i	-8	-0.28	1	4
SMILES	bCat nuc transl	Autophagy mod	L major viab	Dynein transport	MT stabilize HCS	CHOP inhibitor
CC1CCCCC1NC(=O)/C(C#N)=C/c1ccc2c(c1)OCCO2 (stereo unspecified)	x	i	59*	0.43	2	-44
CCS(=O)(=O)N1CCN(c2ccc(C(=O)NC3C4CC5CC(C4)CC3C5)cc2[N+](=O)[O-])CC1 (stereo unspecified)	1	i	52*	0.33	2	29
COc1ccc(S(=O)(=O)N(C)CC(=O)N2CCC(C)CC2)cc1Cl	x	i	97*	-0.66	4	28
CC(O)c1nc2ccc(C(=O)O)cc2[nH]1 (stereo unspecified)	0	x	x	1.7	x	-4
COC(=O)C1C(=O)c2c([nH]c(C(=O)OCC3CCCO3)c2C)CC1C (stereo unspecified)	3	i	-4	-0.67	5	21
CCNC(=O)N1c2ccc(OCC)cc2C(C)=CC1(C)C	-6	i	11	-1.1	4	17
O=C(Cc1cccs1)Nc1nnc(SCc2ccc(Br)cc2)s1	-1	i	-2	-0.27	4	76*
c1csc(Cc2nc(-c3ccc(-n4cccc4)cc3)no2)c1	x	i	-8	-0.88	2	x
CC(C)c1cccc(OCCCCN(C)C)c1	-1	i	86*	-0.44	1	2
CCN(CC)c1nc(N(CC)CC)[nH]c(=O)n1	x	i	9	-1.2	3	x
CC(C)C(=O)Nc1ccc(NC(=O)c2cccc(F)c2)cn1	0	i	3	-1.1	4	63
O=C1C2C3c4ccccc4C(c4ccccc43)C2C(=O)N1c1cccnc1 (stereo unspecified)	0	i	51*	1.2	2	5
COc1ccc(OCC(=O)Nc2ccccc2-c2ccccc2)cc1	1	i	30	1.7	34*	27
Cc1cc(C)cc(N(CCC(=O)Nc2nnc(C3CC3)s2)S(=O)(=O)c2ccc(Cl)cc2)c1	-2	i	82*	-0.21	19*	56
CC12CC(c3ccccc3O1)N(C(=O)c1ccco1)C(=S)N2c1ccc(F)cc1 (stereo unspecified)	2	i	1	-0.094	2	37
CN1CCC(Oc2ccccc2Sc2ccc(C(F)(F)F)cc2)CC1	2	i	99*	0.79	2	44
CC(C)c1ccc(C(=O)N(c2ccccn2)C(C)c2ccco2)cc1 (stereo unspecified)	3	i	13	0.14	3	12
CCCCn1c(/C=C/c2ccco2)nc2ccccc21	2	i	63*	-1.2	3	-29
Cc1cccc(-n2c(=S)[nH]c3nc4c(cc3c2=O)COC(C)(C)C4)c1	-4	x	x	1.3	x	6
COc1ccc(NC(=O)c2cccnc2)c([N+](=O)[O-])c1	3	i	-3	2.3	22*	18
CC(C)C1N(C(=O)CN2CCCC2)CCN1S(=O)(=O)c1ccccc1 (stereo unspecified)	-2	i	-3	-0.58	2	34
CN(Cc1ccccc1)C(=O)c1cccc(NC(=O)c2ccco2)c1	x	i	100*	0.53	4	43
